Residues, ends and D or L forms follow the SMILES beside them.
Assays:
[1] = system: PC-12; assay: Scavenging activity against nitric oxide radical generation in rat PC12 cells assessed as cell survival by MTT assay; type: functional, cell-based
Method in brief: (§1)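 PC12 cells in DMEM with 10% heat-inactivated horse serum, 5% FBS, 1.0 mM pyruvate, penicillin/streptomycin, 37 °C, 5% CO2; seeded 20,000/well on poly-L-lysine, 24 h attachment. Pretreated 1 h with 12.5–200 µM. Insult: 2 mM SNP 2 h (NO), 1 mM H2O2 1 h, or 1 mM H2O2/30 µM Fe(II) 1 h (•OH). For SNP, fresh media then 14 h culture. Survival by MTT; EC50 (µM).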

[2] = system: PC-12; assay: Scavenging activity against […] generation in rat PC12 cells assessed as cell survival by MTT assay; type: functional, cell-based; method in brief: as §1
[3] = system: PC-12; assay: Scavenging activity against hydrogen peroxide radical generation in rat PC12 cells assessed as cell survival by MTT assay; type: functional, cell-based; method in brief: as §1
[4] = system: Aorta; assay: Scavenging activity against nitric oxide radical generation in Wistar rat aortic strips cells assessed as inhibition of acetylcholine-induced vasorelaxation at 1 umol/L; type: functional, tissue-based
Method in brief: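 Rat aortic strips in 37 °C oxygenated (95% O2/5% CO2) Krebs, pH 7.4, on tension transducers. Precontracted with noradrenaline (final 10^-9 mol/L), washed, stabilized 30 min, recontracted; at peak, compound in water (final 10^-6 mol/L) or NS added, then ACh (final 10^-6 mol/L). Percent inhibition of ACh-induced relaxation recorded.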

[5] = system: Aorta; assay: Scavenging activity against nitric oxide radical generation in Wistar rat aortic strips cells assessed as inhibition of acetylcholine-induced vasorelaxation at 0.01 umol/L
[6] = species on record: Rattus norvegicus; assay: Antithrombotic effect in Wistar rat assessed as reduction in wet thrombus mass at 5 umol/L; type: functional
Method in brief: (§2)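 Male Wistar rats 250-300 g, sodium pentobarbital 80.0 mg/kg ip; arteriovenous shunt (polyethylene tube with weighed 6 cm thread, sodium heparin 50 IU/mL in NS) from right carotid to left jugular vein. Compound dissolved in NS just before use, kept on ice, injected via tube; NS vehicle. Blood flowed 15 min; wet thrombus weighed, dry weight after 2 weeks in desiccator.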

[7] = species on record: Rattus norvegicus; assay: Antithrombotic effect in Wistar rat assessed as reduction in dry thrombus mass at 5 umol/L; type: functional; method in brief: as §2
[8] = system: Aorta; assay: Scavenging activity against nitric oxide radical generation in Wistar rat aortic strips cells assessed as inhibition of acetylcholine-induced vasorelaxation at 0.1 umol/L
[9] = species on record: Rattus norvegicus; assay: Protective effect in ischemia reperfusion Wistar rat model assessed as malondialdehyde per mg of protein; type: functional
[10] = system: Rattus norvegicus; assay: Reduction in infarct size in ischemia reperfusion Wistar rat model assessed as infarct size over risk zone at 10 mg/kg; type: functional; design: scale not given: the % may be the effect or the level left
Method in brief: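 Male Wistar rats 250-300 g, pentobarbital 80.0 mg/kg ip; left coronary artery occluded 30 min by snare, then 120 min reperfusion. Compound 10 mg/kg in DMSO–0.9% NaCl (1:103 v/v) infused transjugularly 15 min before occlusion. Ventricular 1 mm slices stained with 1% TTC 15 min at 37 °C, with Evans blue for area at risk; infarct/risk zone %, n = 8, mean ± SE, t-test.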

[11] = species on record: Rattus norvegicus; assay: Protective effect in sham ischemia reperfusion Wistar rat model assessed as malondialdehyde per mg of protein; type: functional

Structure (SMILES)	EC50 [1] [µM]	EC50 [2] [µM]	EC50 [3] [µM]	inhibition [4] [%]	inhibition [5] [%]	Activity [6] [mg]	Activity [7] [mg]	inhibition [8] [%]	other results
COc1cc(C2N[C@H](C(=O)N[C@@H](CCCNC(=N)N)C(=O)NCC(=O)NN(CC(=O)O)CC(=O)N[C@H](C(=O)O)C(C)C)Cc3c2[nH]c2ccccc32)cc(OC)c1O (stereo partly drawn)	90.2	93.2	45.7	90.1	13	25.46	4.85	63.7	–
COc1cc(C2N[C@H](C(=O)N[C@@H](CCCNC(=N)N)C(=O)NNCC(=O)N[C@H](CC(=O)O)C(=O)N[C@H](C(=O)O)C(C)C)Cc3c2[nH]c2ccccc32)cc(OC)c1O (stereo partly drawn)	–	–	–	95.8	14.1	–	–	71	–
COc1cc(C2N[C@H](C(=O)N[C@@H](CCCNC(=N)N)C(=O)NNCC(=O)N[C@@H](CC(=O)O)C(=O)N[C@H](C(=O)O)C(C)C)Cc3c2[nH]c2ccccc32)cc(OC)c1O (stereo partly drawn) [listing 1 of 2 here]	91.2	90.3	41.2	–	–	–	–	–	–
CC(C)[C@H](NC(=O)[C@H](CC(=O)O)NC(=O)CNC(=O)CN(N)CCCNC(=N)N)C(=O)O	–	–	–	–	–	27.04	4.39	–	–
COc1cc(C2N[C@H](C(=O)NN(CCCNC(=N)N)CC(=O)NCC(=O)N[C@H](CC(=O)O)C(=O)N[C@H](C(=O)O)C(C)C)Cc3c2[nH]c2ccccc32)cc(OC)c1O (stereo partly drawn)	–	–	–	97.2	28.3	–	–	75.3	–
COc1cc(C2N[C@H](C(=O)O)Cc3c2[nH]c2ccccc32)cc(OC)c1O (stereo partly drawn)	88.4	85.9	34.5	81	10.8	44.01	8.03	55.3	–
CC(C)[C@H](NC(=O)[C@H](CC(=O)O)NC(=O)CNNC(=O)[C@@H](N)CCCNC(=N)N)C(=O)O	–	–	–	–	–	34.98	7.05	–	–
CC(C)[C@H](NC(=O)CN(CC(=O)O)NC(=O)CNC(=O)[C@@H](N)CCCNC(=N)N)C(=O)O	–	–	–	–	–	41.8	7.83	–	–
CC(C)[C@H](NC(=O)[C@H](CC(=O)O)NC(=O)CNC(=O)[C@@H](N)CCCNC(=N)N)C(=O)O (H-RGDV-OH)	–	–	–	–	–	35.75	6.78	–	–
COc1cc(C2N[C@H](C(=O)N[C@@H](CCCNC(=N)N)C(=O)NNCC(=O)N[C@@H](CC(=O)O)C(=O)N[C@H](C(=O)O)C(C)C)Cc3c2[nH]c2ccccc32)cc(OC)c1O (stereo partly drawn) [listing 2 of 2 here]	–	–	–	–	–	24.54	3.79	–	–
COc1cc(C2N[C@H](C(=O)NN(CCCNC(=N)N)CC(=O)NCC(=O)N[C@@H](CC(=O)O)C(=O)N[C@H](C(=O)O)C(C)C)Cc3c2[nH]c2ccccc32)cc(OC)c1O (stereo partly drawn) [listing 1 of 2 here]	–	–	–	–	–	21.05	2.23	–	Activity [9]: 2.91 nmol/mg; Activity [10]: 35%; Activity [11]: 2.52 nmol/mg
COc1cc(C2N[C@H](C(=O)NN(CCCNC(=N)N)CC(=O)NCC(=O)N[C@@H](CC(=O)O)C(=O)N[C@H](C(=O)O)C(C)C)Cc3c2[nH]c2ccccc32)cc(OC)c1O (stereo partly drawn) [listing 2 of 2 here]	96.5	95.1	75.4	–	–	–	–	–	–

Source: ChEMBL document CHEMBL1137490, “Design, synthesis and cardioprotective effect of a new class of dual-acting agents: phenolic tetrahydro-beta-carboline RGD peptidomimetic conjugates” (Bioorg Med Chem, 2007)
